# Results collected from several papers.
# Each line is one published result; the experiments were not run side by side.
# Target: NUAK family SNF1-like kinase 1 (NUAK1, Homo sapiens, UniProt O60285)
# Sequence (O60285 1-661, as in one of the studies): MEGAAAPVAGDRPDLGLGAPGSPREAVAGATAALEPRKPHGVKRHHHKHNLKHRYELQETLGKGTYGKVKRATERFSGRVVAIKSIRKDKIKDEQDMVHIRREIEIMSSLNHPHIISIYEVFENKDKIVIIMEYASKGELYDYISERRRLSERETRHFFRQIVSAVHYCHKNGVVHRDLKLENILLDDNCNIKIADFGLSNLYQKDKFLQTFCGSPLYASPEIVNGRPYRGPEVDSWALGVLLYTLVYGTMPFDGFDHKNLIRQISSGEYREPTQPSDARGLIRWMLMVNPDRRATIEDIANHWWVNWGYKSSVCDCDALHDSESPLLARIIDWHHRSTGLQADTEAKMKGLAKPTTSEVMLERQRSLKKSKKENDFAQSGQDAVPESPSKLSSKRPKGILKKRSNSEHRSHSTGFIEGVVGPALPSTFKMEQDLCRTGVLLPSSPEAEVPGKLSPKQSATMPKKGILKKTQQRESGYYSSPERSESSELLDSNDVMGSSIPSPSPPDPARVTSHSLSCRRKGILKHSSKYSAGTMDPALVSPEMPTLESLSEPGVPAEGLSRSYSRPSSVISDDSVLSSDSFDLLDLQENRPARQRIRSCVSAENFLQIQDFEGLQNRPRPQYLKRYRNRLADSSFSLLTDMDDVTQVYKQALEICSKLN
SMILES,assay,setting,remaining binding [%]
CCCCN(CCCC)C(=O)CN1C[C@@H](c2cc(OC)c3c(c2)OCO3)[C@H](C(=O)O)[C@H]1CC(C)(C)CCC,"cell-free assay, competition with immobilised ligand",1 µM,82.4
O=C(c1ccc(Nc2ncc(Cl)c(-c3ccc(Cl)s3)n2)cc1)N1CCC(N2CCCC2)CC1,"binding, competition with immobilised ligand",1 µM,0.65
CNCc1ccccc1-c1csc([C@H](C)Nc2nc(C)nc3cc(OC)c(OC)cc23)c1,"cell-free assay, competition with immobilised ligand",1 µM,90
CC1CCCN1c1nccc(-c2cnn3ncccc23)n1 (stereo not drawn),binding,1 µM,89
O=C(NCCCN1CCOCC1)c1ccc(Nc2ncc(Cl)c(-c3ccc(Cl)s3)n2)cc1,"binding, competition with immobilised ligand",1 µM,0.9
COc1cnc(Nc2cccc(S(N)(=O)=O)c2)nc1N1CCN(c2ccccc2)CC1,"binding, competition with immobilised ligand",1 µM,82
C[C@H]1CCN(c2nccc(-c3cnn4ncccc34)n2)C1,binding,1 µM,90
O=C1CCc2cc(Nc3cc(OC4CCOCC4)c([N+](=O)[O-])cc3Cl)ccc2N1,"cell-free assay, competition with immobilised ligand",1 µM,100
CNC(=O)[C@@H]1CC[C@@H](n2c(-c3ccc4cnccc4c3)nc3ccc(C(=O)NCc4cccc(C(N)=O)c4)cc32)C1,"binding, competition with immobilised ligand",1 µM,84
O=C(NCCCN1CCOCC1)c1ccc(Nc2nccc(-c3cc4ccccc4s3)n2)cc1,"binding, competition with immobilised ligand",1 µM,13
NS(=O)(=O)c1cc(NC(=O)Cc2ccccc2)ccc1Oc1cccc(Cl)c1,"cell-free assay, competition with immobilised ligand",1 µM,100
CN(C)c1nccc(-c2cnc3ncccn23)n1,binding,1 µM,98
O=C(Nc1c[nH]nc1C(=O)NC1CCNCC1)c1cc(F)cc(F)c1,"binding, competition with immobilised ligand",1 µM,76
CN(C)C(=O)Cn1cc(-c2nc([C@@](C)(c3ccc(-c4cnc(N)nc4)cc3)C3CC3)no2)cn1,"cell-free assay, competition with immobilised ligand",1 µM,100
N[C@@H]1CCN(c2nccc(-c3cnn4ncccc34)n2)C1,binding,1 µM,44
Nc1ncc2c(n1)-c1c([nH]c3ccc(C#CC4CC4)cc13)CCCC2,"binding, competition with immobilised ligand",1 µM,100
c1cncc(-c2cccc(Nc3nccc(NC4CCCCC4)n3)c2)c1,"binding, competition with immobilised ligand",10 µM,16
CN(CCCC(F)(F)F)c1nccc(-c2cnn3ncccc23)n1,binding,1 µM,100
